Active and inactive are the calls of the source. No cut-off for these calls is given here.
Legend:
[1] = (§1) Inhibition of X4-tropic HIV-1 LAI Vif infected in MT4 cells assessed as inhibition of viral replication incubated for 10 to 15 days measured on every second day by reverse transcriptase assay by reverse transcriptase assay; format: cell-based, Human immunodeficiency virus 1
Summary of the method: (§2)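 Cells (2 x 10⁵/well) were pretreated overnight with 1 to 50 µM compound in RPMI with 10% FBS, then infected with X4-tropic HIV-1 LAI. Cultures were kept ± compound for 10-15 days. Every second day, 1/3 of supernatant was replaced with compound-containing medium, and RT activity was measured in supernatant. RN-18 served as positive control and untreated cells as negative control. There were ≥3 repeats; IC50 was calculated.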

[2] = (§3) Inhibition of X4 tropic HIV-1 LAI Vif infected in H9 cells assessed as inhibition of viral replication incubated for 10 to 15 days measured on every second day by reverse transcriptase assay; format: cell-based, Human immunodeficiency virus 1; summary of the method: as §2
[3] = tested on: Human immunodeficiency virus 1; assay: Inhibition of HIV-1 GFP tagged Vif expressed in 293FT cells co-expressing HA-tagged A3G assessed as upregulation of HA-A3G expression at 50 uM incubated for 16 hrs by immunoblotting assay; format: cell-based
Summary of the method: (§4)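 293FT cells co-expressing HA-tagged A3G with GFP-tagged Vif or ΔVif were grown for 16 h with antagonist at 50 µM or without compound. Extracts were immunoblotted with anti-HA (A3G), anti-GFP (Vif) and anti-GAPDH antibodies. A3G and Vif levels were compared with untreated Vif-expressing cells. RN-18 served as positive control and choline chloride as a further control.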

[4] = tested on: Human immunodeficiency virus 1; assay: Inhibition of HIV-1 GFP tagged Vif expressed in 293FT cells co-expressing HA-tagged A3G assessed as downregulation of GFP-Vif expression at 50 uM incubated for 16 hrs by immunoblotting assay; format: cell-based; summary of the method: as §4
[5] = Permeability across synthetic membrane at pH 6.2 by PAMPA assay; format: ADME
[6] = Permeability across synthetic membrane at pH 7.4 by PAMPA assay; format: ADME
[7] = Permeability across synthetic membrane at pH 5.0 by PAMPA assay; format: ADME
[8] = Cytotoxicity against human Fa2N-4 cells upto 50 uM by luminescence ATP detection assay; format: cell-based
Plasma [9] = assay: Plasma protein binding in human; format: ADME, cell-free
Plasma [10] = assay: Metabolic stability in human plasma; format: ADME, cell-free
[11] = Kinetic solubility at pH 7.2 by UV spectroscopic analysis; format: physicochemical; details: buffer
Liver microsomes = assay: Metabolic stability in human liver microsomes; format: ADME, Microsome
[12] = Kinetic solubility at pH 6.2 by UV spectroscopic analysis; format: physicochemical; details: buffer
[13] = Kinetic solubility at pH 5.0 by UV spectroscopic analysis; format: physicochemical; details: buffer
[14] = Inhibition of X4-tropic HIV-1 LAI Vif infected in CEM cells assessed as inhibition of viral replication incubated for 14 to 21 days measured on every other day by reverse transcriptase assay; format: cell-based; details: Human immunodeficiency virus 1, LAI, CCRF-CEM
[15] = Inhibition of X4-tropic HIV-1 LAI Vif infected in MT4 cells assessed as inhibition of viral replication incubated for 10 to 15 days measured on every other day by reverse transcriptase assay; details: Human immunodeficiency virus 1, LAI
MT4 = assay: as §1; format: cell-based; details: Human immunodeficiency virus 1; summary of the method: as §2
H9 = assay: as §3; format: cell-based; details: Human immunodeficiency virus 1; summary of the method: as §2
[16] = Human immunodeficiency virus 1, LAI, H9, read-out: IC50

Row | Compound | IC50 ([1]; mt4) | IC50 [2, 16] | HA-A3G upregulation (active/not active) [3] | GFP-Vif downregulation activity call [4] | also measured
1 | COc1ccccc1NC(=O)c1cccnc1Sc1ccc([N+](=O)[O-])cc1 | Not Active | 10 µM |  |  | 
2 | COc1ccccc1NC(=O)c1ccc(Sc2ccc([N+](=O)[O-])cc2)cc1Cl | Not Active | 2.5 µM | Active | Active | 
3 | COc1ccccc1NC(=O)c1ccccc1S(=O)(=O)c1ccc(C(=O)[O-])cc1.C[N+](C)(C)CCO | Not Active | 10 µM | inactive | inactive | permeability [5]: impermeable; permeability [6]: impermeable; permeability [7]: permeable; Activity [8]: Non-toxic; PPB (Plasma [9]): Active; Stability (Plasma [10]): Stable; Kinetic_solubility [11]: soluble; Stability (Liver microsomes): Stable; Kinetic_solubility [12]: soluble; Kinetic_solubility [13]: soluble
4 | COc1ccccc1NC(=O)c1ccccc1Sc1ccc([N+](=O)[O-])cc1 | Not Active | 6 µM | Active | Active | IC50 [14]: 4.5 µM; IC50 [15]: > 100 µM
5 | O=C(Nc1ccccc1I)c1ccccc1Sc1ccc([N+](=O)[O-])cc1 | Not Active | 4.3 µM |  |  | 
6 | COC(=O)c1ccc(Sc2ccccc2C(=O)Nc2ccccc2OC)cc1 |  |  |  |  | inhibition (MT4): inactive; inhibition (H9): inactive
7 | COC(=O)c1ccc(NC(=O)c2ccccc2Sc2ccc([N+](=O)[O-])cc2)c(OC)c1 | Not Active | 10 µM |  |  | 
8 | COc1ccccc1NC(=O)c1ccc(C)nc1Sc1ccc([N+](=O)[O-])cc1 | Not Active | 1.5 µM | Active | Active | 
9 | COc1ccccc1NC(=O)c1ccccc1Sc1ccc(C(=O)[O-])cc1.C[N+](C)(C)CCO | Not Active | 1 µM |  |  | inhibition (MT4): inactive; inhibition (H9): inactive
10 | CS(=O)(=O)Oc1ccccc1NC(=O)c1ccccc1Sc1ccc([N+](=O)[O-])cc1 | Not Active | 5.6 µM |  |  | 
11 | COc1ccccc1NC(=O)c1ccccc1Cl |  |  | inactive | inactive | IC50 ([1]; Human immunodeficiency virus 1, LAI, MT4, read-out: IC50): > 50 µM; IC50 ([2]; h9): Not Active
12 | COc1ccccc1NC(=O)c1ccccc1S(=O)(=O)c1ccc([N+](=O)[O-])cc1 | Not Active | 1.1 µM | Active | Active | 

Source: ChEMBL document CHEMBL2203028, “SAR and Lead Optimization of an HIV-1 Vif-APOBEC3G Axis Inhibitor” (ACS Med Chem Lett, 2012)
